Assay results from ChEMBL document CHEMBL3994610, “A Macrocyclic Agouti-Related Protein/[Nle4,DPhe7]α-Melanocyte Stimulating Hormone Chimeric Scaffold Produces Subnanomolar Melanocortin Receptor Ligands” (J Med Chem, 2017).
Square brackets hold non-standard residues; d marks the D form. Peptide text beside a SMILES is read from it. Dap = NC[C@H](N)C(=O)O

Key:
[1] = biological target: Melanocortin receptor 3 (Homo sapiens) (UniProt P41968); test: Agonist activity at human MC3R expressed in CHO cells assessed as increase in IBMX-induced cAMP accumulation at 10 uM after 45 mins by [125I]cAMP flash plate assay relative to MT-2
Sequence of Melanocortin receptor 3 (Homo sapiens) (P41968 whole entry, looked up): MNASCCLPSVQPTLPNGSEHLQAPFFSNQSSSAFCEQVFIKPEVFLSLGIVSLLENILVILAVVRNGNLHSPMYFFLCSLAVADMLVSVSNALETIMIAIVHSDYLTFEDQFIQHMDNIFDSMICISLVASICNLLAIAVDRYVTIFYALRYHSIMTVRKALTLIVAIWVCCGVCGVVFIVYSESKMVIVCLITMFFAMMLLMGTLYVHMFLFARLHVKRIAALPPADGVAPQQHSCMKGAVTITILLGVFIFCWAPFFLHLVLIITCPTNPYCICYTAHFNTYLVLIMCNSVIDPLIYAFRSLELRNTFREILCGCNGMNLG

Mus musculus [2] = species: Mus musculus; test: Selectivity ratio of EC50 for mouse MC3R to EC50 for mouse MC4R
Mus musculus [3] = species: Mus musculus; test: Selectivity ratio of EC50 for mouse MC3R to EC50 for mouse MC5R
[4] = biological target: Melanocortin receptor 3 (Mus musculus) (UniProt P33033); test: Agonist activity at mouse MC3R expressed in HEK293 cells assessed as increase in forskolin-induced cAMP accumulation at 100 uM preincubated for 2 hrs followed by biotinylated cAMP addition and subsequent incubation for 2 hrs by AlphaScreen assay relative to NDP-MSH; format: functional, cell-based
Sequence of Melanocortin receptor 3 (Mus musculus) (P33033 whole entry): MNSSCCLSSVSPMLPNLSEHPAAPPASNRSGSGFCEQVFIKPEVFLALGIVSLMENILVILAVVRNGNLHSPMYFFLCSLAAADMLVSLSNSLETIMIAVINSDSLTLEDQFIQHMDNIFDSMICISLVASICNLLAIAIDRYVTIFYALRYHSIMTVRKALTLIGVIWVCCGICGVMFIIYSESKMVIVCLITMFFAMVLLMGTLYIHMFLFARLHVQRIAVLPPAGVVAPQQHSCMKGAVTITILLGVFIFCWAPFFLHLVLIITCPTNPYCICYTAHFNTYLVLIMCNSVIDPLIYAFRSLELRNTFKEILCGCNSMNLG
Procedure, shortened: (§1)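 HEK293 cells stably expressing mouse MC1R, MC3R, MC4R or MC5R, at 70-90% confluence, were detached with Versene at 37 °C and plated at 10,000 cells/well. Stimulation buffer was HBSS with 5 mM HEPES, 0.5 mM IBMX and 0.1% BSA, pH 7.4, plus anti-cAMP acceptor beads. Peptide from 10^-2 M DMSO stock was added and incubated 2 hr in the dark at room temperature. Forskolin at 10^-4 M was the reference stimulus.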

Mus musculus [5] = species: Mus musculus; test: Selectivity ratio of EC50 for mouse MC3R to EC50 for mouse MC1R
[6] = biological target: Melanocortin receptor 4 (Mus musculus) (UniProt P56450); test: Agonist activity at mouse MC4R expressed in HEK293 cells assessed as increase in forskolin-induced cAMP accumulation at 100 uM preincubated for 2 hrs followed by biotinylated cAMP addition and subsequent incubation for 2 hrs by AlphaScreen assay relative to NDP-MSH; format: functional, cell-based
Sequence of Melanocortin receptor 4 (Mus musculus) (P56450 whole entry): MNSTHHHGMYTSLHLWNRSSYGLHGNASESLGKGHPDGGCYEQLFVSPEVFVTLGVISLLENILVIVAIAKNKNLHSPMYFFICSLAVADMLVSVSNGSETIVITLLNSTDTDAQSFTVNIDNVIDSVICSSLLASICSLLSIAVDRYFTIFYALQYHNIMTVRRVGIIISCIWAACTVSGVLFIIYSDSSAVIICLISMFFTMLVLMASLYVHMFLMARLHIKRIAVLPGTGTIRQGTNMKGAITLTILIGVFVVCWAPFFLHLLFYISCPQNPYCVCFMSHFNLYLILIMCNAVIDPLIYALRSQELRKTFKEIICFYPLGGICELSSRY
Procedure, shortened: as §1

Mus musculus [7] = species: Mus musculus; test: Selectivity ratio of EC50 for mouse MC4R to EC50 for mouse MC3R
Melanocortin receptor 3 = Melanocortin receptor 3 (Mus musculus, UniProt P33033); test: Agonist activity at mouse MC3R expressed in HEK293 cells assessed as increase in forskolin-induced cAMP accumulation preincubated for 2 hrs followed by biotinylated cAMP addition and subsequent incubation for 2 hrs by AlphaScreen assay; format: functional, cell-based
Sequence of Melanocortin receptor 3 (P33033 whole entry): as the sequence (P33033 whole entry) above
Procedure, shortened: as §1

[8] = biological target: Melanocortin receptor 5 (Mus musculus) (UniProt P41149); test: Agonist activity at mouse MC5R expressed in HEK293 cells assessed as increase in forskolin-induced cAMP accumulation at 100 uM preincubated for 2 hrs followed by biotinylated cAMP addition and subsequent incubation for 2 hrs by AlphaScreen assay relative to NDP-MSH; format: functional, cell-based
Sequence of Melanocortin receptor 5 (Mus musculus) (P41149 whole entry): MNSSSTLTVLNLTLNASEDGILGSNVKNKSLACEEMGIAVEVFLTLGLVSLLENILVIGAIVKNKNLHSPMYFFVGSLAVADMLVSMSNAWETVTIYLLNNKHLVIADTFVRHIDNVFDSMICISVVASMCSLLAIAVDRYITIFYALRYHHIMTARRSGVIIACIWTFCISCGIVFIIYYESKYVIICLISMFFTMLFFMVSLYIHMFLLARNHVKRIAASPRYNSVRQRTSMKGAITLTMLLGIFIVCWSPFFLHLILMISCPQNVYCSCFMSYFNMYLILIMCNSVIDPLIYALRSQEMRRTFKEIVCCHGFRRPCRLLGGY
Procedure, shortened: as §1

[9] = biological target: Melanocyte-stimulating hormone receptor (Mus musculus) (UniProt Q01727); test: Agonist activity at mouse MC1R expressed in HEK293 cells assessed as increase in forskolin-induced cAMP accumulation at 100 uM preincubated for 2 hrs followed by biotinylated cAMP addition and subsequent incubation for 2 hrs by AlphaScreen assay relative to NDP-MSH; format: functional, cell-based
Sequence of Melanocyte-stimulating hormone receptor (Mus musculus) (Q01727 whole entry, looked up): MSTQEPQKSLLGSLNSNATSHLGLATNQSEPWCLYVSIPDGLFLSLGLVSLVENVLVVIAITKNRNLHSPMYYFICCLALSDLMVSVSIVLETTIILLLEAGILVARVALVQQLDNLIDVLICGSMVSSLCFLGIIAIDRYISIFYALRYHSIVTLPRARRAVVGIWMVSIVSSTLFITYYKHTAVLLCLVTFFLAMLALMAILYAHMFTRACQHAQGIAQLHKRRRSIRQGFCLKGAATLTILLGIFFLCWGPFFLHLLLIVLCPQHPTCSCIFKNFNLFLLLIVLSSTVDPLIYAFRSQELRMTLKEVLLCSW
Procedure, shortened: as §1

Melanocortin receptor 5 = Melanocortin receptor 5 (Mus musculus, UniProt P41149); test: Agonist activity at mouse MC5R expressed in HEK293 cells assessed as increase in forskolin-induced cAMP accumulation preincubated for 2 hrs followed by biotinylated cAMP addition and subsequent incubation for 2 hrs by AlphaScreen assay; format: functional, cell-based
Sequence of Melanocortin receptor 5 (P41149 whole entry): as the sequence (P41149 whole entry) above
Procedure, shortened: as §1

Mus musculus [10] = species: Mus musculus; test: Selectivity ratio of EC50 for mouse MC4R to EC50 for mouse MC1R
Mus musculus [11] = species: Mus musculus; test: Selectivity ratio of EC50 for mouse MC5R to EC50 for mouse MC1R

Structure (SMILES)	Ratio EC50 (Mus musculus [3])	Activity [4] [%]	Ratio EC50 (Mus musculus [5])	Activity [6] [%]	also measured
CCCC[C@H](NC(C)=O)C(=O)N[C@H]1CC(=O)NCCCC[C@@H](C(=O)N2CCC[C@H]2C(=O)N[C@H](C(N)=O)C(C)C)NC(=O)[C@H](Cc2c[nH]c3ccccc23)NC(=O)[C@H](CCCNC(=N)N)NC(=O)[C@@H](Cc2ccccc2)NC(=O)[C@@H]2CCCN2C1=O					Efficacy [1]: 12%
C[C@@H]1NC(=O)[C@H](CC(N)=O)NC(=O)[C@H](Cc2c[nH]c3ccccc23)NC(=O)[C@H](CCCNC(=N)N)NC(=O)[C@@H](Cc2ccccc2)NC(=O)[C@H](Cc2cnc[nH]2)NC(=O)[C@@H]2CCCN2C(=O)[C@H]2CCCN2C(=O)[C@H](Cc2ccccc2)NC1=O (cyclo(H[dF]RWNAF[dP]P))					Ratio EC50 (Mus musculus [2]): 23
C[C@@H]1NC(=O)[C@H](CN)NC(=O)[C@H](Cc2c[nH]c3ccccc23)NC(=O)[C@H](CCCNC(=N)N)NC(=O)[C@@H](Cc2ccccc2)NC(=O)[C@H](Cc2cnc[nH]2)NC(=O)[C@@H]2CCCN2C(=O)[C@H]2CCCN2C1=O (cyclo(H[dF]RW[Dap]A[dP]P))	> 100				Ratio EC50 (Mus musculus [2]): 25
N=C(N)NCCC[C@@H]1NC(=O)[C@@H](Cc2ccccc2)NC(=O)[C@H](Cc2cnc[nH]2)NC(=O)[C@@H]2CCCN2C(=O)[C@H]2CCCN2C(=O)[C@H](CN)NC(=O)[C@H](Cc2c[nH]c3ccccc23)NC1=O (cyclo(H[dF]RW[Dap][dP]P))	> 100	65	> 100		
N=C(N)NCCC[C@@H]1NC(=O)[C@@H](Cc2ccccc2)NC(=O)[C@H](Cc2cnc[nH]2)NC(=O)[C@@H]2CCCN2C(=O)[C@H]2CCCN2C(=O)[C@H](Cc2c[nH]c3ccccc23)NC1=O (cyclo(H[dF]RW[dP]P))		60		65	
C[C@@H]1NC(=O)[C@H](CC(N)=O)NC(=O)[C@H](Cc2c[nH]c3ccccc23)NC(=O)[C@H](CCCNC(=N)N)NC(=O)[C@@H](Cc2ccccc2)NC(=O)[C@@H]2CCCN2C(=O)[C@H]2CCCN2C1=O (cyclo(P[dF]RWNA[dP]))	> 1000	55	> 100		Ratio EC50 (Mus musculus [7]): > 100
N=C(N)NCCC[C@@H]1NC(=O)[C@@H](Cc2ccccc2)NC(=O)[C@@H]2CCCN2C(=O)[C@H]2CCCN2C(=O)[C@H](CC(N)=O)NC(=O)[C@H](Cc2c[nH]c3ccccc23)NC1=O (cyclo(P[dF]RWN[dP]))			> 2500	85	EC50 (Melanocortin receptor 3): > 100 µM; Activity [8]: 25%; Activity [9]: 85%
C[C@@H]1NC(=O)[C@H](CN)NC(=O)[C@H](Cc2c[nH]c3ccccc23)NC(=O)[C@H](CCCNC(=N)N)NC(=O)[C@@H](Cc2ccccc2)NC(=O)[C@@H]2CCCN2C(=O)[C@H]2CCCN2C1=O (cyclo(P[dF]RW[Dap]A[dP]))	> 1000	70			Ratio EC50 (Mus musculus [7]): > 300

More lines, main results first:

Ratio EC50 (Mus musculus [3])	Activity [4] [%]	Ratio EC50 (Mus musculus [5])	Activity [6] [%]	Structure (SMILES)	also measured
> 1000	45	> 100		C[C@@H]1NC(=O)[C@H](CC(N)=O)NC(=O)[C@H](Cc2c[nH]c3ccccc23)NC(=O)[C@H](CCCNC(=N)N)NC(=O)[C@@H](Cc2ccccc2)NC(=O)[C@@H]2CCCN2C(=O)[C@H]2CCCN2C(=O)[C@H](Cc2ccccc2)NC1=O (cyclo(P[dF]RWNAF[dP]))	Ratio EC50 (Mus musculus [7]): > 300
	70			C[C@@H]1NC(=O)[C@H](CN)NC(=O)[C@H](Cc2c[nH]c3ccccc23)NC(=O)[C@H](CCCNC(=N)N)NC(=O)[C@@H](Cc2ccccc2)NC(=O)[C@@H]2CCCN2C(=O)[C@H]2CCCN2C(=O)[C@H](Cc2ccccc2)NC1=O (cyclo(P[dF]RW[Dap]AF[dP]))	Activity [9]: 45%
		> 500	35	N=C(N)NCCC[C@@H]1NC(=O)[C@@H](Cc2ccccc2)NC(=O)[C@@H]2CCCN2C(=O)[C@H]2CCCN2C(=O)[C@H](CN)NC(=O)[C@H](Cc2c[nH]c3ccccc23)NC1=O (cyclo(P[dF]RW[Dap][dP]))	EC50 (Melanocortin receptor 3): > 100 µM; EC50 (Melanocortin receptor 5): > 100 µM; Activity [9]: 75%; Ratio EC50 (Mus musculus [10]): > 500; Ratio EC50 (Mus musculus [11]): > 500
			50	N=C(N)NCCC[C@@H]1NC(=O)[C@@H](Cc2ccccc2)NC(=O)[C@@H]2CCCN2C(=O)[C@H]2CCCN2C(=O)[C@H](Cc2c[nH]c3ccccc23)NC1=O (cyclo(P[dF]RW[dP]))	EC50 (Melanocortin receptor 3): > 100 µM
